Results on 16 compounds are retold here after ChEMBL document CHEMBL3616430, “Discovery, synthesis and biochemical profiling of purine-2,6-dione derivatives as inhibitors of the human poly(A)-selective ribonuclease Caf1” (Bioorg Med Chem Lett, 2015).

The structures appear in SMILES notation. Activity calls are given as the source filed them. The rule behind the calls is not given here.

CCR4-NOT transcription complex subunit 6 (Homo sapiens), sequence (Q9ULM6 whole entry, one chain of several): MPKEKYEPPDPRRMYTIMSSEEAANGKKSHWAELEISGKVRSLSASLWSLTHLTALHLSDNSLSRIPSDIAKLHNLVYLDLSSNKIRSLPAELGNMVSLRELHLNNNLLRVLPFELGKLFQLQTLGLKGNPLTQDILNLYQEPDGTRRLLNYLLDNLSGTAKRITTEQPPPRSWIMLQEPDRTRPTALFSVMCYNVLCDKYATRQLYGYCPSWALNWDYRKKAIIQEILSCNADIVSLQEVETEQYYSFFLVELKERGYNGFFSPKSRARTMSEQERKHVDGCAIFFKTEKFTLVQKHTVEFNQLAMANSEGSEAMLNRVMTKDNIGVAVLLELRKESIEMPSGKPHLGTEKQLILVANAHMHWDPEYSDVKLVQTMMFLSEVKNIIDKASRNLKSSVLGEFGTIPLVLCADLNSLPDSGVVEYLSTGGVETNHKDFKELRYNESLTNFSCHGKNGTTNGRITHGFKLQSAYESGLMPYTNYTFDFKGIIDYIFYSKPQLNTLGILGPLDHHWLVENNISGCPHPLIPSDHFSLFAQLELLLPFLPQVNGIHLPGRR

The target in the first assay is CCR4-NOT transcription complex subunit 6 (Homo sapiens) (UniProt Q9ULM6). Kind of assay: Inhibition of Ccr4 (unknown origin) at 3 uM by fluorescence-based assay. The method in brief:
(§1)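 Fluorescence-based ribonuclease activity assay with Ccr4, using one compound concentration per reaction (30, 10 or 3 μM, as in each line). The reactions compared were a no-enzyme control, a complete reaction with enzyme, and a complete reaction plus compound. Data are shown with standard deviation error bars.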
For the compound `CN(C)CCCn1c(=O)n(O)c(=O)c2c1ncn2CCc1ccccc1`, the inhibition entry was “inactive”.

As for `CC(C)CCCn1c(=O)n(O)c(=O)c2c1ncn2CCc1ccccc1`, the inhibition entry was “inactive”.

The target is the same in the next assay. Kind of assay: Inhibition of Ccr4 (unknown origin) at 10 uM by fluorescence-based assay. Summed up: as §1
On to `O=c1[nH]c2ncn(CCc3ccccc3)c2c(=O)n1O`, for which the inhibition entry is “inactive”.

For `O=c1[nH]c2ncn(CCOc3ccccc3)c2c(=O)n1O`, the inhibition result is “inactive”. `O=c1[nH]c2ncn(CCc3ccccn3)c2c(=O)n1O`: the inhibition result was “inactive”.

For the compound `O=c1[nH]c2ncn(CCc3cccs3)c2c(=O)n1O`, the inhibition result was “inactive”.

The target is the same in another assay. Kind of assay: Inhibition of Ccr4 (unknown origin) at 30 uM by fluorescence-based assay. Summed up: as §1
Consider `O=c1[nH]c2ncn(C3CCCCC3)c2c(=O)n1O`, for which the inhibition result was “inactive”. On to `O=c1[nH]c2ncn(Cc3ccccn3)c2c(=O)n1O`, for which the inhibition entry was “inactive”.

In the case of `CCCCCCCCCn1c(=O)n(O)c(=O)c2c1ncn2CCc1ccccc1`, the inhibition result is “inactive”. Take `O=c1[nH]c2ncn(Cc3cccnc3)c2c(=O)n1O`: the inhibition entry was “inactive”. As to `O=c1[nH]c2ncn(Cc3ccncc3)c2c(=O)n1O`, the inhibition entry is “inactive”. On the same count and under the same terms, in the case of `O=c1c2c(ncn2CCc2ccccc2)n(CCCc2ccccc2)c(=O)n1O` it was “inactive”. Take `O=c1[nH]c2ncn(Cc3ccccc3)c2c(=O)n1O`: the inhibition entry was “inactive”. `CCn1c(=O)n(O)c(=O)c2c1ncn2CCc1ccccc1`: the inhibition entry was “inactive”. The same measure, in the same setting: in the case of `Cn1c(=O)n(O)c(=O)c2c1ncn2CCc1ccccc1` it was “inactive”; in that of `CCCCCn1c(=O)n(O)c(=O)c2c1ncn2CCc1ccccc1`, “inactive”.
